Source: ChEMBL document CHEMBL1132631, “Comparison of four 64Cu-labeled somatostatin analogues in vitro and in a tumor-bearing rat model: evaluation of new derivatives for positron emission tomography imaging and targeted radiotherapy” (J Med Chem, 1999)

Columns and labels:
Rattus norvegicus [1] = species: Rattus norvegicus; assay: The percent block of uptake of [64Cu]-TETA-Y3-TATE in somatostatin-rich tissues by a co-injection of compound; format: functional
Method in brief: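 In CA20948 tumor-bearing Lewis rats, [⁶⁴Cu]TETA-Y3-TATE (5.4 μCi, 5 ng) was given i.v. by tail vein, either alone or co-injected with 150 μg of unlabeled competing peptide. All groups were killed at 1 h. Tissues were excised, weighed and γ-counted, with decay correction, to give %ID/g.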

Rattus norvegicus [2] = species: Rattus norvegicus; assay: The pancreatic uptake of [64Cu]-TETA-Y3-TATE in somatostatin-rich (ID/g) tissues by a co-injection of compound at 1 h

C[C@H](O)[C@H](NC(=O)[C@H]1CSSC[C@H](NC(=O)[C@H](N)Cc2ccccc2)C(=O)N[C@@H](Cc2ccc(O)cc2)C(=O)N[C@@H](Cc2c[nH]c3ccccc23)C(=O)N[C@@H](CCCCN)C(=O)N[C@H]([C@H](C)O)C(=O)N1)C(=O)O
Block (Rattus norvegicus [1]): > 90% | Uptake (Rattus norvegicus [2]): 0.15 %ID/g
